The nature of this data set: Toxicity liver stage against HepG2, at 10uM. Further details: test concentration 10 uM, cell line HepG2-A16-CD81EGFP. The settings on record: human, HepG2-A16-CD81EGFP cells; read-out: INHIBITION
Type of data set: cell-based. A digest of the protocol: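 Uninfected HepG2-A16-CD81EGFP cells, 3 × 10^3 per well, 1536-well, plated on prespotted compound at 10 μM final, parasite-free screening media added to match infected plates; puromycin 10 μM positive, DMSO 0.5% negative; run in parallel with 48 h PbLuc assay at 37 °C, 5% CO2; viability by CellTiter-Glo luminescence, normalized to controls.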

As to `CC(=O)Nc1sccc1C(=O)C(C)(C)C`, the cytotoxicity at 10 µM is -44.7%. Turning to `CCOc1ccc(CNCCCn2ccnc2)cc1Br`, the cytotoxicity at 10 µM was -6.81%. To `CCn1ncc(CN2CCC(c3ncc(Cl)cc3S(C)(=O)=O)CC2)c1C` belongs 3.5%; to `Cc1ccc(N(C)[C@@H]2CC[C@@H]3CN(C(=O)CC4CCOCC4)C[C@@H]32)nn1`, -1.79%. To `CCc1cccc(NC(=O)CCC(=O)N(C)Cc2nc(C)c[nH]2)c1` belongs -1.92%; to `Cc1nnc([C@H]2CC[C@@H]3[C@@H](CCN3Cc3c(C)noc3C)O2)o1`, -2.26%; to `CC(=O)N1CCOCC(Cc2ccc3c(ccn3C(C)=O)c2)C1` (stereo not given), 1.64%. To `O=C(NCC(Cc1cccc(F)c1)N1CCCC1=O)c1ccccc1` (stereo not given) belongs -12.2%.

On to `CN1C[C@@H](N)C[C@H]1C(=O)N1CCC(Cc2ccc(F)cc2)CC1`, for which the cytotoxicity at 10 µM was -21.2%. For the compound `Cc1cn(CC(=O)NC2CCN(C(=O)C3CC3)CC2)c2ccccc12`, the cytotoxicity at 10 µM is -3.57%. Regarding `COc1cccc(-c2n[nH]c3c2CN(C(=O)c2cc(C)n(C)n2)CC3)c1`, the cytotoxicity at 10 µM is -0.159%. For `Cc1csc(Nc2nccnc2C2CCCN2S(C)(=O)=O)n1` (stereo not given), the cytotoxicity at 10 µM is -3.69%.

Take `COc1cc(CNCCc2cnn(C)c2)cc2c1OCO2`: the cytotoxicity at 10 µM is -9.3%.

With `COc1ccc(CCN2CC(n3nc(C)cc3C)C2)cc1`, the cytotoxicity at 10 µM was -9.12%. Regarding `COCCN(Cc1ccccc1)C(=O)c1csc(-c2nnc[nH]2)n1`, the cytotoxicity at 10 µM was 4.9%. To `CCOCc1ncn2c1CN(S(=O)(=O)c1cccs1)CCC2` belongs 9.52%; to `Cc1ccc(C(=O)N2CCC(Oc3cccc(C)c3C)CC2)c(=O)[nH]1`, -6.48%; to `CCS(=O)(=O)NCC(Cc1cccc(F)c1)N1CCNC1=O` (stereo not given), -1.89%.

As to `CCn1cc2c(n1)CN(Cc1ccc(F)cc1)CC2COCC1CC1` (stereo not given), the cytotoxicity at 10 µM was -69%. To `COc1cccc(CN2CCCC3(CCN(C(=O)[C@H]4CCCO4)C3)C2)c1` (stereo not given in full) belongs 5.01%.

With `COc1ccc2c(c1)nc1n2[C@@H](CNCc2ncccc2C)COC1`, the cytotoxicity at 10 µM was 3.1%. To `Cc1cccc(CNC(CN2CCN(C)CC2)c2ccccc2)c1` (stereo not given) belongs -3.61%. In the case of `Cn1ncc(N2CCOC(CCNC(=O)CO)C2)cc1=O` (stereo not given), the cytotoxicity at 10 µM is -8.58%. For the compound `CSCc1ccc(N2CCC(C(O)CC(C)C)CC2)nc1` (stereo not given), the cytotoxicity at 10 µM stood at 11.4%.

In the case of `COCCC(=O)NCCCOC1CCCc2ccccc21` (stereo not given), the cytotoxicity at 10 µM is -6.87%.

With `CC(c1cccc(S(N)(=O)=O)c1)N(C)CCOC(C)(C)C` (stereo not given), the cytotoxicity at 10 µM is -32.8%. To `COCC(c1cccc(C(F)(F)F)c1)N(C)C(=O)c1ccccn1` (stereo not given) belongs -12%. With `Cc1ccc(CN2CCc3ncnc(-c4cccnc4)c3CC2)o1`, the cytotoxicity at 10 µM was found to be 1.06%. To `O=C(NCCn1ccc(-c2ccncc2)n1)c1ccncc1` belongs -19.1%; to `CN(C)Cc1ccc(C2CCCCN2C(=O)c2ncccc2O)cc1` (stereo not given), -6.59%. To `CC(C)C(C)NC(=O)Nc1cccc2c1CCN(S(C)(=O)=O)C2` (stereo not given) belongs -11.3%; to `CC(C)C(=O)NCC(=O)N1CCC2(CC1)c1ccccc1[C@@H](N)[C@@H]2O`, 0.174%.

`CC(C)CC(NC(=O)c1ccn(C)c(=O)c1)c1cccs1` (stereo not given): the cytotoxicity at 10 µM amounted to 1.67%. To `CN(CC(=O)N(C)C(c1cccnc1)c1ccc(F)c(F)c1)C1CC1` (stereo not given) belongs -3.57%. For `Cn1cc(CNCC2(O)CCCCC2)c(-c2cccnc2)n1`, the cytotoxicity at 10 µM was determined as 14.9%. On to `Cc1nn(C)c(N(C)C)c1CNCCCN(C)S(C)(=O)=O`, for which the cytotoxicity at 10 µM was -4.07%.

Take `COc1cc(C)nc(N2CCN(C(=O)CCn3cc(C)cn3)CC2)n1`: the cytotoxicity at 10 µM was -3.56%. In the case of `CCOC(=O)c1ccc(S(=O)(=O)NCC(CC)N2CCCC2)cc1` (stereo not given), the cytotoxicity at 10 µM is -7.4%. To `COc1ccc(-n2cccn2)c(CN2CCC(O)(CO)CC2)c1` belongs 3.4%; to `CCO[C@H]1CC[C@H]2[C@H]1OCCN2C(=O)CC1=CCCCC1`, 1.75%; to `Cc1cc(NC(=O)CN2CCn3c(nnc3C(C)C)C2)no1`, -1.11%. To `COc1ccc(C(=O)Nc2n[nH]c(C3CCCO3)n2)cc1` (stereo not given) belongs -2.46%; to `CN1CCC(N2CC[C@H](c3nc4ccc(C(F)(F)F)cc4[nH]3)C2)CC1`, -10.2%; to `CN(Cc1ccco1)[C@@H]1CN(Cc2ccsc2)C[C@@H]2CCCO[C@@H]21`, 9.59%.

Take `CCOCc1ncn2c1CN(S(=O)(=O)c1cccs1)CC2`: the cytotoxicity at 10 µM amounted to 0.719%. To `Cc1cc(-c2nc(-c3c(C)ncc4c3CCNC4)no2)nc(C)n1` belongs 4.43%; to `Cc1ccc(-c2nc(CN3CCOC(Cn4cccn4)C3)co2)cc1` (stereo not given), -5.3%. Turning to `O=C(CCc1ccncc1)N1CCc2c(ncnc2N2CCOCC2)C1`, the cytotoxicity at 10 µM is -11.5%. For the compound `CCN1CCc2[nH]nc(C(=O)N3CCCC3C)c2C1` (stereo not given), the cytotoxicity at 10 µM is -4.9%.

As to `Cc1ccc(-n2nnc(C(=O)Nc3cc(C)nn3C)c2C2CC2)cc1`, the cytotoxicity at 10 µM was 0.888%.

With `COc1ccccc1CNc1c(O)c(=O)c1=O`, the cytotoxicity at 10 µM stood at 4.65%. With `CN(CC(C)(C)O)C1CCCN(Cc2noc(C3CC3)n2)C1` (stereo not given), the cytotoxicity at 10 µM was 0.85%.

As for `COc1ccc(CC(=O)Nc2ccc3ncn(C(C)C)c(=O)c3c2)cc1`, the cytotoxicity at 10 µM worked out at 3.97%. To `COc1ccc(-c2nc(CC(=O)N(C)CCC#N)cs2)cc1OC` belongs 0.19%; to `CCN(CCN1CCCCCC1)C(=O)c1cnc(-c2cccnc2)nc1`, 11.4%.

Regarding `O=C(Cc1csc(-c2ccccn2)n1)NCCCN1CCCCCC1=O`, the cytotoxicity at 10 µM was 1.16%. `Cc1noc(C)c1Cn1cc(I)cc(C)c1=O`: the cytotoxicity at 10 µM stood at 4.92%.

For `CC(Cn1cncc1-c1cnn(C2CCCCC2)c1)N1CCCCC1` (stereo not given), the cytotoxicity at 10 µM came to 2.87%.

For the compound `Cc1noc(C)c1S(=O)(=O)N1CCC(n2cccn2)CC1`, the cytotoxicity at 10 µM is 2.63%.

In the case of `COCc1cccc(C(=O)N2C[C@@H]3CC[C@H]2CN(Cc2cscn2)C3)n1`, the cytotoxicity at 10 µM worked out at 5.01%.

Turning to `CC(C(=O)Nc1ccccn1)n1ccc(C(F)(F)F)n1` (stereo not given), the cytotoxicity at 10 µM stood at 2.74%. To `CCNC(=O)N(C)C1CCN(Cc2ncc(C)c(OC)c2C)CC1` belongs -0.514%; to `CC(C)C(C(=O)N1CCCN(c2nccs2)CC1)n1cncn1` (stereo not given), -4.98%. To `COc1ccc(CC(=O)N2CCCC(c3cc(C)[nH]n3)C2)cc1` (stereo not given) belongs -7.69%; to `Cn1c(=O)[nH]c(=O)c2c1nc1n2CC(c2ccc(Br)cc2)O1` (stereo not given), -1.41%; to `CCNC(=O)N(C)Cc1ccc(SC)c(OC)c1`, -13.1%. To `Cc1cc(C(=O)N2CCC3(CCCN(CC4CC4)C3=O)C2)c(C)n1C` (stereo not given) belongs -5.5%; to `O=c1[nH][nH]cc1-c1ccnc(NCCc2cccnc2)n1`, -8.86%; to `CCn1nc(C)c2c1cnn2CCNS(=O)(=O)CC`, 2.63%. With `COCCN1CCN(Cc2nccs2)[C@H]2CS(=O)(=O)C[C@H]21`, the cytotoxicity at 10 µM is -1.82%. For `CCCN1CCN(C(=O)c2cnn(-c3ccccc3F)c2)CC1`, the cytotoxicity at 10 µM was determined as 0.313%. To `O=C1CC(NCc2cnc(-c3cccs3)nc2)CN1c1ccccc1` (stereo not given) belongs 1.58%. `CN(Cc1ccco1)C(=O)CN1C(=O)c2ccccc2C1=O`: the cytotoxicity at 10 µM is -2.96%. To `CCc1nc(CN2CCCN(C(=O)c3cc(C)on3)CC2)cs1` belongs -7.81%.

As to `O=C(CC1CC1)N1CCC2(CC1)CN(Cc1cccnc1)C(=O)CO2`, the cytotoxicity at 10 µM was determined as 3.59%. In the case of `CC(C)Oc1ccc(CNC(=O)C2CCS(=O)(=O)C2)cn1` (stereo not given), the cytotoxicity at 10 µM worked out at 0.788%. To `CN1C[C@@H](COCC2CC2)[C@H]2CCN(Cc3ccco3)CC[C@H]2C1=O` belongs -4.6%. Take `Cc1ccc(C(=O)N2CCN(S(C)(=O)=O)CC2)cc1N1CCNC1=O`: the cytotoxicity at 10 µM is -5.07%. To `Cc1[nH]ccc1C(=O)N1CCC2(CC1)c1nc[nH]c1CCN2S(C)(=O)=O` belongs 6.63%. In the case of `CN1C[C@H](O)[C@]2(CCN(Cc3ccc(F)c(F)c3)C2)S1(=O)=O`, the cytotoxicity at 10 µM is -1.42%. With `CS(=O)(=O)NCc1cc2n(n1)CCCN(Cc1cccc(C#N)c1)C2`, the cytotoxicity at 10 µM was -8.33%. To `COC(=O)[C@H]1CN(C(=O)NC(C)C)CCN1C(=O)c1cccs1` belongs -0.832%; to `Cc1ccc(Cl)cc1-n1nnnc1C1(N2CCCC2)CCCCC1`, 18.9%; to `O=C(Nc1nccs1)NC1CCN(Cc2ccccc2)C1` (stereo not given), -9.93%.

Take `O=C(c1scc2c1OCCO2)N1CCOC(Cc2ccc(F)cc2)C1` (stereo not given): the cytotoxicity at 10 µM is 1.73%. Consider `CCc1ncncc1C(=O)NCCNc1ncnc2sccc12`, for which the cytotoxicity at 10 µM is -5.68%. In the case of `CC(C)(C(=O)NCC1CC1)c1ccccc1F`, the cytotoxicity at 10 µM is -5.47%. To `Cc1noc(C)c1CCC(=O)NC(C)c1nnc2n1CCC2` (stereo not given) belongs -3.39%; to `CNC(=O)C1CCCCN1C(=O)CCn1cnc2sccc2c1=O` (stereo not given), -7.18%; to `CCC(NC(=O)CC(F)(F)F)c1ccccc1OCC(=O)N1CCCC1` (stereo not given), 0.145%. As to `Cc1cc(C)c2c(OCC(=O)N(C)CC(=O)NC(C)C)nn(C)c2n1`, the cytotoxicity at 10 µM was 1.28%. For `CCN1CCC(CC(=O)N2CCCCC2CCn2cccn2)CC1` (stereo not given), the cytotoxicity at 10 µM is -5.02%. To `CCNC(=O)c1cnc(Cc2ccc(F)cc2)s1` belongs 4.44%; to `Cc1nc(C)c(C(=O)N2Cc3ccccc3OCC2Cn2ccnc2)s1` (stereo not given), 9.21%; to `CCC(=O)N1C[C@@H](C(=O)NC)[C@H](c2ccnc(N3CCCC3)n2)C1`, -1.21%.

For the origin of these results see ChEMBL document CHEMBL4513216, “Probing the Open Global Health Chemical Diversity Library for Multistage-Active Starting Points for Next-Generation Antimalarials” (ACS Infect Dis, 2020).
